One data set deals with WIL2-NS. Nature of the data set: Cytotoxicity against human WIL2-NS cells after 96 hrs by MTT assay. The class given is functional. A digest of the protocol:
(§1)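 Haematological tumour lines were seeded at 1 × 10^5 cells/ml in RPMI-1640 with 10% FCS plus penicillin/streptomycin. Serial dilutions from a 100 mM DMSO stock were added. After 96 h at 37 °C in 5% CO2, viability was read by MTT. The 50% proliferation-inhibiting concentration (µM) was obtained by linear regression against untreated controls, which completed at least three rounds of multiplication. Values are means of three determinations.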

The subject of another data set is DU-145. As to the kind of experiment: Cytotoxicity against human DU145 cells after 96 hrs by MTT assay. Format: functional. The settings on record: DU-145, 96 h. A digest of the protocol: (§2)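 Solid tumour lines were seeded at 1 × 10^5 cells/ml in line-specific media with 10% FCS and antibiotics. Serial dilutions from a 100 mM DMSO stock were added. After 96 h at 37 °C in 5% CO2, viability was read by MTT. The 50% growth-inhibiting concentration (µM) was obtained by linear regression versus untreated controls. Values are means of three independent determinations.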

A further data set deals with CCRF-CEM. As to the kind of experiment: Cytotoxicity against human CCRF-CEM cells after 96 hrs by MTT assay. Format: functional. Put shortly: as §1
The next data set concerns MCF7. As to the kind of experiment: Cytotoxicity against human MCF7 cells after 96 hrs by MTT assay. Format: functional. The settings on record: MCF7, 96 h. Put shortly: as §2
Data set [1] in a line: Cytotoxicity against human MT4 cells after 96 hrs by MTT assay. The class given is cell-based.
In a further data set the test system is SK-MEL-28. Nature of the data set: Cytotoxicity against human SK-MEL-28 cells after 96 hrs by MTT assay. The class given is functional. The settings on record: SK-MEL-28, 96 h. Put shortly: as §2
The test system of the next data set is CCRF-SB. As to the kind of experiment: Cytotoxicity against human CCRF-SB cells after 96 hrs by MTT assay. Format: functional. Put shortly:
as §1

For a further data set, the system named is HepG2. As to the kind of experiment: Cytotoxicity against human HepG2 cells after 96 hrs by MTT assay. Format: functional. The settings on record: HepG2, 96 h. Put shortly: as §2
The test system of the next data set is SK-MES-1. Nature of the data set: Cytotoxicity against human SKMES1 cells after 96 hrs by MTT assay. Format: functional. The settings on record: SK-MES-1, 96 h. A digest of the protocol:
as §2

For data set [2], the system named is Staphylococcus epidermidis. As to the kind of experiment: Antibacterial activity against methicillin-resistant Staphylococcus epidermidis clinical isolate 311/08 after 18 hrs by twofold serial agar dilution technique. The settings on record: clinical isolate 311/08, 18 h. The class given is functional. Put shortly: (§3)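 Clinical isolates came from patients in Warsaw Medical University Hospitals and were classed as methicillin-susceptible or -resistant. MIC was determined by twofold serial agar dilution on Mueller–Hinton II agar (CLSI), 3.125–400 µg/mL in agar, with compounds in methanol or DMSO. Inoculum was 10^4 CFU/mL and plates were read after 18 h at 35 °C.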

Data set [3] has as its system Staphylococcus epidermidis. Nature of the data set: Antibacterial activity against methicillin-resistant Staphylococcus epidermidis clinical isolate 318/08 after 18 hrs by twofold serial agar dilution technique. Format: functional. The settings on record: clinical isolate 318/08, 18 h. Put shortly:
as §3

In data set [4] the test system is Staphylococcus epidermidis. Nature of the data set: Antibacterial activity against methicillin-resistant Staphylococcus epidermidis clinical isolate 315/08 after 18 hrs by twofold serial agar dilution technique. The class given is functional. The settings on record: clinical isolate 315/08, 18 h. A digest of the protocol: as §3
In data set [5] the test system is Staphylococcus epidermidis. As to the kind of experiment: Antibacterial activity against methicillin-resistant Staphylococcus epidermidis clinical isolate 340/09 after 18 hrs by twofold serial agar dilution technique. The class given is functional. The settings on record: clinical isolate 340/09, 18 h. A digest of the protocol:
as §3

Data set [6] has as its system Mus musculus. As to the kind of experiment: Toxicity in Albino Swiss mouse assessed as motor coordination administered at doses equivalent to 0.1 ED50, ip by rota rod test. The class given is organism-based. The settings on record: in vivo.
The subject of data set [7] is Mus musculus. Nature of the data set: Toxicity in Albino Swiss mouse assessed as effect on amphetamine-induced hyperactivity administered at doses equivalent to 0.1 ED50, ip. The settings on record: in vivo. The class given is organism-based. A digest of the protocol:
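Compound i.p. in 0.5% methylcellulose 60 min before test; amphetamine 5 mg/kg s.c. 30 min before test; single mice in photoresistor actometers, light-beam crossings counted for 30 min.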

Data set [8] relates to Mus musculus. As to the kind of experiment: Anticonvulsant activity in Albino Swiss mouse assessed as protection against pentylenetetrazole-induced mortality administered at doses equivalent to 0.1 ED50, ip. The class given is functional, organism-based.
A short description of data set [9]: Cytotoxicity against human MRC5 cells after 96 hrs by MTT assay. The class given is cell-based. Put shortly:
(§4)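 Normal fibroblasts seeded at 1 × 10^5 cells/ml in specific media with 10% FCS and antibiotics; serial compound dilutions (100 mM DMSO stock); 96 h at 37 °C, 5% CO2; MTT read-out; 50% proliferation-reduction concentration by linear regression vs untreated controls; mean of three determinations.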

In data set [10] the test system is Mus musculus. As to the kind of experiment: Antinociceptive activity in Albino Swiss mouse administered at doses equivalent to 0.025 to 0.1 ED50, ip in presence of naloxone. Format: functional, organism-based. Put shortly:
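Acetic acid (0.6%, i.p.) writhing test in male Albino Swiss mice, compound i.p. in 0.5% methylcellulose 60 min prior, with naloxone 5 mg/kg s.c.; writhes counted 10 min from 5 min post-acid; mean ± S.E.M., 8–10 mice per group.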

The test system of data set [11] is Staphylococcus epidermidis. Nature of the data set: Antibacterial activity against methicillin-resistant Staphylococcus epidermidis clinical isolate 342/09 after 18 hrs by twofold serial agar dilution technique. The settings on record: clinical isolate 342/09, 18 h. The class given is functional. A digest of the protocol: as §3
In data set [12] the test system is Mus musculus. Nature of the data set: Antinociceptive activity in Albino Swiss mouse administered at doses equivalent to 0.025 to 0.1 ED50, ip. The class given is functional, organism-based.
Data set [13] relates to Staphylococcus epidermidis. As to the kind of experiment: Antibacterial activity against methicillin-resistant Staphylococcus epidermidis clinical isolate 341/09 after 18 hrs by twofold serial agar dilution technique. Format: functional. The settings on record: clinical isolate 341/09, 18 h. Put shortly: as §3
For data set [14], the system named is Staphylococcus epidermidis. Nature of the data set: Antibacterial activity against methicillin-resistant Staphylococcus epidermidis clinical isolate 377/09 after 18 hrs by twofold serial agar dilution technique. Format: functional. The settings on record: clinical isolate 377/09, 18 h. Put shortly: as §3
The test system of data set [15] is Human immunodeficiency virus 1. As to the kind of experiment: Antiviral activity against HIV1 infected in human MT4 cells assessed as virus-induced cytopathogenicity after 4 days by MTT assay. The class given is functional, organism-based. The settings on record: Human immunodeficiency virus 1, MT4, 96 h.
In data set [16] the test system is Staphylococcus epidermidis. Nature of the data set: Antibacterial activity against methicillin-resistant Staphylococcus epidermidis clinical isolate 317/08 after 18 hrs by twofold serial agar dilution technique. The settings on record: clinical isolate 317/08, 18 h. The class given is functional. Put shortly: as §3
The subject of data set [17] is Staphylococcus epidermidis. Nature of the data set: Antibacterial activity against methicillin-resistant Staphylococcus epidermidis clinical isolate 343/09 after 18 hrs by twofold serial agar dilution technique. The class given is functional. The settings on record: clinical isolate 343/09, 18 h. A digest of the protocol: as §3
Data set [18] deals with Mus musculus. Nature of the data set: Reduction of 5-hydroxytryptophan-induced head twitch in Albino Swiss mouse administered at doses equivalent to 0.1 ED50, ip. The class given is functional, organism-based.
Data set [19] deals with Mus musculus. As to the kind of experiment: Toxicity in Albino Swiss mouse assessed as motor coordination administered at doses equivalent to 0.1 ED50, ip by chimney test. The settings on record: in vivo. Format: organism-based.
The subject of data set [20] is Mus musculus. As to the kind of experiment: Toxicity in Albino Swiss mouse assessed as locomotor activity administered at doses equivalent to 0.1 ED50, ip measured after 1 hr for 30 mins. The class given is organism-based. The settings on record: in vivo. A digest of the protocol: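 Spontaneous locomotor activity of single male Albino Swiss mice in photoresistor actometers (two light beams), beam crossings recorded for 30 min, starting 60 min after i.p. compound in 0.5% methylcellulose.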

The subject of data set [21] is Staphylococcus epidermidis. As to the kind of experiment: Antibacterial activity against methicillin-resistant Staphylococcus epidermidis clinical isolate 316/08 after 18 hrs by twofold serial agar dilution technique. Format: functional. The settings on record: clinical isolate 316/08, 18 h. Put shortly:
as §3

Data set [22] is described as follows: Cytotoxicity against human CRL7065 cells after 96 hrs by MTT assay. Format: cell-based, CRL-7065. A digest of the protocol: as §4
In data set [23] the test system is Mus musculus. As to the kind of experiment: Reduction of body temperature in normothermic Albino Swiss mouse administered at doses equivalent to 0.1 ED50, ip measured in rectum by thermistor thermometer analysis. The class given is ADME, organism-based. The settings on record: in vivo.
The subject of data set [24] is Mus musculus. Nature of the data set: Anticonvulsant activity in Albino Swiss mouse assessed as protection against pentylenetetrazole-induced severity of clonic or tonic seizures administered at doses equivalent to 0.1 ED50, ip. The class given is functional, organism-based.

Activity calls are given as the source filed them. No cut-off for these calls is given here.

For the compound `CC[C@@]1(O)C(=O)OCc2c1cc1n(c2=O)Cc2cc3ccccc3nc2-1` [CAMPTOTHECIN], the CC50 with WIL2-NS is 0.005 µM; in the data set on DU-145, 0.08 µM; in the data set on CCRF-CEM, 0.003 µM; with MCF7 it was 0.08 µM; in the data set with SK-MEL-28, 0.07 µM; with CCRF-SB, 0.004 µM. The CC50 was found to be 0.04 µM with HepG2 and 0.05 µM with SK-MES-1. This compound had a CC50 at 96 h in [1] of 0.004 µM.
Regarding `Nc1ncnn1/C(S)=N/Cc1ccccc1`, the MIC in data set [2], in data set [3], in data set [4], in data set [5], in data set [11] and in [13] was greater than 400 µg/mL throughout. Moreover, the MIC in [14], in [16], in data set [17] and in [21] was greater than 400 µg/mL throughout. In addition, the CC50 in the data set with WIL2-NS was found to be 52 µM; in the data set on DU-145, 11 µM; in the data set on CCRF-CEM, 39 µM; in the data set with MCF7 it was 49 µM; in the data set on SK-MEL-28, 72 µM; in the data set on CCRF-SB, 42 µM. The values for the CC50 in the data set on HepG2 and with SK-MES-1 were 78 µM and 85 µM, respectively. Further, the Activity entry in the data set on Mus musculus [6] is listed as “Non-toxic”; with Mus musculus [7], “Non-toxic”; in the data set with Mus musculus [19] it was “Non-toxic”; in the data set with Mus musculus [20], “Non-toxic”; in the data set with Mus musculus [23], “Toxic”. The result in the data set with Mus musculus [8], with Mus musculus [10] and with Mus musculus [24] was inactive. The half-maximal cytotoxic concentration (CC50) at 96 h came to 43 µM in data set [9], 7.4 µM in data set [1] and 47 µM in data set [22]. Further, the result in the data set on Mus musculus [12] and with Mus musculus [18] was Active. Also, in data set [15], the EC50 is greater than 7.4 µM.

(Values after ChEMBL document CHEMBL2062460, “Disubstituted thiourea derivatives and their activity on CNS: synthesis and biological evaluation” (Eur J Med Chem, 2012).)
